The results in this text go back to ChEMBL document CHEMBL3098034, “Synthesis and biological evaluation of α-hydroxyalkylphosphonates as new antimicrobial agents” (Bioorg Med Chem Lett, 2014).

Common to all, as to type: functional
For assay [1], the system named is Staphylococcus aureus. Description: Antibacterial activity against Staphylococcus aureus ATCC 29213 at 10 ug by disc diffusion method.
The subject of assay [2] is Escherichia coli. Description: Antibacterial activity against multidrug-resistant Escherichia coli BW54 at 10 ug by disc diffusion method.
Assay [3] has as its system Stenotrophomonas maltophilia. Description: Antibacterial activity against multidrug-resistant Stenotrophomonas maltophilia D457R at 10 ug by disc diffusion method. As to conditions: for zone of inhibition at 10 µg/disc: read-out: IZ.
Assay [4] has as its system Escherichia coli. Description: Antibacterial activity against ESBL-producing Escherichia coli BW55 at 10 ug by disc diffusion method.
Assay [5] deals with Acinetobacter haemolyticus. Put plainly: Antibacterial activity against vancomycin-resistant Acinetobacter haemolyticus BW62 at 10 ug by disc diffusion method.
The test system of assay [6] is Pseudomonas aeruginosa. Description: Antibacterial activity against multidrug-resistant Pseudomonas aeruginosa PAO1 at 10 ug by disc diffusion method. As to conditions: for zone of inhibition at 10 µg/disc: read-out: IZ.
For assay [7], the system named is Bacillus cereus. Description: Antibacterial activity against Bacillus cereus ATCC 11778 at 10 ug by disc diffusion method.
Assay [8] has as its system Staphylococcus aureus. Put plainly: Bactericidal activity against methicillin-resistant Staphylococcus aureus BW61 after 24 hrs by CFU counting assay. The note with it: BW61, 24 h. The gist of the method:
(§1)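 MBC (lowest concentration killing the pathogen) determined per CLSI specifications, with fosfomycin, ceftriaxone, ciprofloxacin and chloramphenicol run as reference drugs; S. aureus ATCC 29213 used as quality-control strain.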

In assay [9] the test system is Bacillus cereus. Description: Bactericidal activity against Bacillus cereus ATCC 11778 after 24 hrs by CFU counting assay. As to conditions: ATCC 11778, 24 h. The gist of the method:
as §1

Assay [10] deals with Staphylococcus aureus. Put plainly: Antibacterial activity against methicillin-resistant Staphylococcus aureus BW61 after 24 hrs by broth microdilution method. As to conditions: BW61, 24 h. The method in brief:
(§2)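 MIC (lowest concentration preventing growth) determined per CLSI specifications, with fosfomycin, ceftriaxone, ciprofloxacin and chloramphenicol run as reference drugs; S. aureus ATCC 29213 used as quality-control strain.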

The test system of assay [11] is Escherichia coli. Put plainly: Antibacterial activity against multidrug-resistant Escherichia coli BW54 after 24 hrs by broth microdilution method. The note with it: BW54, 24 h. The gist of the method: as §2
In assay [12] the test system is Staphylococcus aureus. Put plainly: Antibacterial activity against Staphylococcus aureus ATCC 29213 after 24 hrs by broth microdilution method. The note with it: ATCC 29213, 24 h. The method in brief: as §2
Assay [13] concerns Bacillus cereus. Description: Antibacterial activity against Bacillus cereus ATCC 11778 after 24 hrs by broth microdilution method. As to conditions: ATCC 11778, 24 h. The method in brief: as §2
Assay [14] concerns Escherichia coli. Description: Bactericidal activity against multidrug-resistant Escherichia coli BW54 after 24 hrs by CFU counting assay. As to conditions: BW54, 24 h. The gist of the method:
as §1

Assay [15] concerns Acinetobacter haemolyticus. Description: Bactericidal activity against vancomycin-resistant Acinetobacter haemolyticus BW62 after 24 hrs by CFU counting assay. The note with it: BW62, 24 h. The method in brief: as §1
The test system of assay [16] is Stenotrophomonas maltophilia. Description: Bactericidal activity against multidrug-resistant Stenotrophomonas maltophilia D457R after 24 hrs by CFU counting assay. The gist of the method: as §1
For assay [17], the system named is Escherichia coli. Put plainly: Antibacterial activity against ESBL-producing Escherichia coli BW55 after 24 hrs by broth microdilution method. As to conditions: BW55, 24 h. The gist of the method:
as §2

For assay [18], the system named is Pseudomonas aeruginosa. Description: Antibacterial activity against multidrug-resistant Pseudomonas aeruginosa PAO1 after 24 hrs by broth microdilution method. As to conditions: PAO1, 24 h. The method in brief:
as §2

For assay [19], the system named is Staphylococcus aureus. Description: Bactericidal activity against Staphylococcus aureus ATCC 29213 after 24 hrs by CFU counting assay. As to conditions: ATCC 29213, 24 h. The gist of the method:
as §1

In assay [20] the test system is Acinetobacter haemolyticus. Description: Antibacterial activity against vancomycin-resistant Acinetobacter haemolyticus BW62 after 24 hrs by broth microdilution method. The note with it: BW62, 24 h. The method in brief:
as §2

The subject of assay [21] is Pseudomonas aeruginosa. Description: Bactericidal activity against multidrug-resistant Pseudomonas aeruginosa PAO1 after 24 hrs by CFU counting assay. As to conditions: PAO1, 24 h. The gist of the method: as §1
Assay [22] relates to Escherichia coli. Description: Bactericidal activity against ESBL-producing Escherichia coli BW55 after 24 hrs by CFU counting assay. As to conditions: BW55, 24 h. The method in brief: as §1
Assay [23] has as its system Stenotrophomonas maltophilia. Put plainly: Antibacterial activity against multidrug-resistant Stenotrophomonas maltophilia D457R after 24 hrs by broth microdilution method. The method in brief: as §2

In brackets after ≈: the same amount, converted by molar mass. Activity calls are given as the source filed them. The rule behind the calls is not given here.

Turning to `CC1(C)COP(=O)([C@@]2(O)CCC[C@@H]2Cl)OC1`, the outcome (in the assay on Staphylococcus aureus [1]; in the assay with Escherichia coli [2]; with Escherichia coli [4]; in assay [5]; with Bacillus cereus [7]) was inactive. In addition, the zone of inhibition at 10 µg/disc (in assay [3]; in the assay with Pseudomonas aeruginosa [6]) was 6 mm each time.
Consider `O=P(Oc1ccccc1)(Oc1ccccc1)[C@](O)(CCl)c1ccccc1`, for which the minimal bactericidal concentration (MBC) against Staphylococcus aureus [8] is 64 µg/mL (≈ 165 µM); in the assay on Bacillus cereus [9], 32 µg/mL (≈ 82.3 µM); with Escherichia coli [14], 64 µg/mL (≈ 165 µM); in [15], 64 µg/mL (≈ 165 µM); in [16] it was 64 µg/mL (≈ 165 µM); against Staphylococcus aureus [19] it was 64 µg/mL (≈ 165 µM). Further, the MBC against Pseudomonas aeruginosa [21] and in the assay with Escherichia coli [22] was 64 µg/mL (≈ 165 µM) in each case. Besides, the outcome with Staphylococcus aureus [1] was inactive. Moreover, the minimum inhibitory concentration (MIC) in the assay on Staphylococcus aureus [10], in the assay with Escherichia coli [11], against Staphylococcus aureus [12], in the assay with Bacillus cereus [13], in the assay with Escherichia coli [17] and with Pseudomonas aeruginosa [18] was 64 µg/mL (≈ 165 µM) each time. Moreover, the MIC in [20] and in assay [23] was 64 µg/mL (≈ 165 µM) throughout. Further, the zone of inhibition at 10 µg/disc in the assay with Escherichia coli [2] (read-out: IZ) was 9 mm; in assay [3], 7 mm; in the assay on Escherichia coli [4] (read-out: IZ) it was 10 mm; in [5] (read-out: IZ) it was 8 mm; in the assay with Pseudomonas aeruginosa [6], 7 mm; in the assay with Bacillus cereus [7] (read-out: IZ) it was 7 mm.
On to `CO/N=C(\C(=O)N[C@@H]1C(=O)N2C(C(=O)O)=C(CSc3nc(=O)c(O)nn3C)CS[C@H]12)c1csc(N)n1` [CEFTRIAXONE], for which the minimum bactericidal concentration (MBC) in the assay with Staphylococcus aureus [8] was 4 µg/mL (≈ 7.21 µM); against Bacillus cereus [9], 64 µg/mL (≈ 115 µM); against Escherichia coli [14], 0.5 µg/mL (≈ 0.902 µM); in assay [15], 4 µg/mL (≈ 7.21 µM); in assay [16] it was 128 µg/mL (≈ 231 µM); in the assay with Staphylococcus aureus [19], 4 µg/mL (≈ 7.21 µM). Further, the MBC in the assay with Pseudomonas aeruginosa [21] was determined as 128 µg/mL (≈ 231 µM); with Escherichia coli [22], 64 µg/mL (≈ 115 µM). The MIC is 4 µg/mL (≈ 7.21 µM) in the assay with Staphylococcus aureus [10]; no more than 0.5 µg/mL with Escherichia coli [11]; 4 µg/mL (≈ 7.21 µM) in the assay on Staphylococcus aureus [12]; 32 µg/mL (≈ 57.7 µM) in the assay with Bacillus cereus [13]; 32 µg/mL (≈ 57.7 µM) against Escherichia coli [17]; 128 µg/mL (≈ 231 µM) with Pseudomonas aeruginosa [18]. The results for the MIC in [20] and in assay [23] were 4 µg/mL (≈ 7.21 µM) and 64 µg/mL (≈ 115 µM), respectively.
As to `O=C(O)c1cn(C2CC2)c2cc(N3CCNCC3)c(F)cc2c1=O` [CIPROFLOXACIN], the MBC against Staphylococcus aureus [8] was 4 µg/mL (≈ 12.1 µM); in the assay with Bacillus cereus [9] it was 4 µg/mL (≈ 12.1 µM); with Escherichia coli [14], 4 µg/mL (≈ 12.1 µM); in assay [15], 4 µg/mL (≈ 12.1 µM); in assay [16], 256 µg/mL (≈ 773 µM); against Staphylococcus aureus [19] it was 4 µg/mL (≈ 12.1 µM). Besides, the MBC against Pseudomonas aeruginosa [21] is 4 µg/mL (≈ 12.1 µM); in the assay with Escherichia coli [22] it was 1 µg/mL (≈ 3.02 µM). Moreover, the MIC (against Staphylococcus aureus [10]; in the assay on Staphylococcus aureus [12]; against Bacillus cereus [13]; in the assay on Pseudomonas aeruginosa [18]; in assay [20]; in [23]) was 4 µg/mL (≈ 12.1 µM) in each case.
In the case of `CC1(C)COP(=O)([C@@](C)(O)CCl)OC1`, the result (with Staphylococcus aureus [1]; with Escherichia coli [2]; in [3]; with Escherichia coli [4]; in assay [5]; in the assay on Pseudomonas aeruginosa [6]) was inactive. Moreover, the result in the assay with Bacillus cereus [7] was inactive.
Consider `C[C@H](Cl)[C@](O)(c1ccccc1)P1(=O)OCC(C)(C)CO1`, for which the outcome (in the assay with Staphylococcus aureus [1]; in the assay with Escherichia coli [2]; with Escherichia coli [4]; in assay [5]; in the assay with Pseudomonas aeruginosa [6]; in the assay with Bacillus cereus [7]) was inactive. Moreover, the zone of inhibition at 10 µg/disc in assay [3] was 7 mm.
